pIC50: −log10 of the molar value. Converted amounts (≈) assume the structure as drawn. The source made the active and inactive calls. No cut-off for these calls is given here.
Tests used:
[1] = system: Mycobacterium tuberculosis; assay: Antimycobacterial activity against Mycobacterium tuberculosis H37Rv by ten-fold serial dilution method; assay type: functional
In short: (§1)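 Agar dilution: ten-fold serial dilutions incorporated into Middlebrook 7H11 agar with OADC. Inoculum from fresh 7H11 slants, adjusted to 1 mg mL−1 wet weight in 0.05% Tween 80 saline, diluted 10−2 (approx. 10^7 cfu mL−1); 5 μL spotted per tube. 37 °C, read at 28 days. MIC = lowest concentration giving complete growth inhibition.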

[2] = Prodrug activation of compound assessed as sulphur dioxide formation at 100 uM after 30 mins in phosphate buffer at pH 7.4 by pararosaniline-based colorimetric assay in presence of cysteine; details: pH 7.4, 0.5 h
In short: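 Sulfite detection: 900 μL p-rosaniline dye plus 50 μL saturated HgCl2 plus 50 μL sample, kept in the dark 15 min until violet colour developed, then absorbance read.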

[3] = system: Mycobacterium tuberculosis; assay: Antimycobacterial activity against Mycobacterium tuberculosis H37Rv assessed as growth inhibition at 2 ug/ml by ten-fold serial dilution method in presence of cysteine; assay type: functional, organism-based
In short: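 Test material was a cysteine mixture in pH 7.4 buffer, taken about 2 h after mixing and tested at 2 μg mL−1. Run on 7H11-OADC agar against H37Rv: inoculum approx. 10^7 cfu mL−1, 5 μL spotted, 37 °C, read at 28 days for complete growth inhibition.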

[4] = Selectivity index, ratio of IC50 for HEK293 cells to MIC for Mycobacterium tuberculosis H37Rv; assay type: functional
HEK293 = assay: Cytotoxicity against human HEK293 cells after 72 hrs by XTT assay; assay type: cell-based; details: HEK293, 72 h
[5] = system: Mycobacterium tuberculosis; assay: Antimycobacterial activity against Mycobacterium tuberculosis H37Rv assessed as growth inhibition at 100 ug/ml by ten-fold serial dilution method; assay type: functional, organism-based; in short: as §1
[6] = Prodrug activation of compound assessed as sulphur dioxide formation at 100 uM after 4 hrs in phosphate buffer at pH 7.4 by pararosaniline-based colorimetric assay in presence of cysteine; details: pH 7.4, 4 h

| Compound | MIC [1] [µM] | MIC99 [1] [µg/mL] | Drug degradation [2] [µM] | growth inhibition (GI) [3] | Selectivity Index [4] | pIC50 (HEK293) | growth inhibition (GI) [5] | Drug degradation [6] |
| --- | --- | --- | --- | --- | --- | --- | --- | --- |
| O=[N+]([O-])c1ccc(Cl)c([N+](=O)[O-])c1 [DINITROCHLOROBENZENE] | 30.8 (≈ 6.24 µg/mL) | 6.25 (≈ 30.9 µM) | 0 |  |  |  |  |  |
| NNC(=O)c1ccncc1 [ISONIAZID] | 0.37 (≈ 0.0507 µg/mL) | 0.05 (≈ 0.365 µM) |  |  |  |  |  |  |
| NCc1ccccc1 [BENZYLAMINE] | > 250 | > 100 |  |  |  |  |  |  |
| O=[N+]([O-])c1ccc(S(=O)(=O)NCc2ccccc2)c([N+](=O)[O-])c1 | 0.15 (≈ 0.0506 µg/mL) | 0.05 (≈ 0.148 µM) | 100 | inactive | 47 | 5.15 |  |  |
| O=[N+]([O-])c1ccc(S(=O)(=O)N2CCOCC2)c([N+](=O)[O-])c1 | 19.6 (≈ 6.22 µg/mL) | 6.25 (≈ 19.7 µM) | 96 |  |  |  |  |  |
| CN(Cc1ccccc1)S(=O)(=O)c1ccc([N+](=O)[O-])cc1[N+](=O)[O-] | 1.1 (≈ 0.386 µg/mL) | 0.4 (≈ 1.14 µM) | 100 |  |  |  |  |  |
| COC(=O)C(C)NS(=O)(=O)c1ccc([N+](=O)[O-])cc1[N+](=O)[O-] (stereo unspecified) | 18.7 (≈ 6.23 µg/mL) | 6.25 (≈ 18.8 µM) | 93 |  |  |  |  |  |
| O=[N+]([O-])c1ccc(S(=O)(=O)N2CCCCC2)c([N+](=O)[O-])c1 | 2.5 (≈ 0.788 µg/mL) | 0.78 (≈ 2.47 µM) | 91 |  |  |  |  |  |
| O=[N+]([O-])c1ccc(NCc2ccccc2)c([N+](=O)[O-])c1 | > 250 | > 100 | 0 |  |  |  |  |  |
| O=S([O-])[O-].[Na+].[Na+] |  |  |  |  |  |  | inactive |  |
| COC(=O)C1CCCN1S(=O)(=O)c1ccc([N+](=O)[O-])cc1[N+](=O)[O-] (stereo unspecified) | 35 (≈ 12.6 µg/mL) | 12.5 (≈ 34.8 µM) | 83 |  |  |  |  |  |
| O=[N+]([O-])c1ccc(S(=O)(=O)Nc2ccccc2)c([N+](=O)[O-])c1 | 9.7 (≈ 3.14 µg/mL) | 3.13 (≈ 9.68 µM) | 55 |  |  |  |  |  |
| O=[N+]([O-])c1ccccc1S(=O)(=O)NCc1ccccc1 | > 100 | > 50 | 0 |  |  |  |  | Not Active |
| COc1ccc(NS(=O)(=O)c2ccc([N+](=O)[O-])cc2[N+](=O)[O-])cc1 | 4.4 (≈ 1.55 µg/mL) | 1.56 (≈ 4.42 µM) | 79.5 |  |  |  |  |  |
| CCCN(Cc1ccccc1)S(=O)(=O)c1ccc([N+](=O)[O-])cc1[N+](=O)[O-] | 8.25 (≈ 3.13 µg/mL) | 3.13 (≈ 8.25 µM) | 88 |  |  |  |  |  |
| CS(=O)(=O)NCc1ccccc1 | > 100 | > 50 | 0 |  |  |  |  | Not Active |
| O=[N+]([O-])c1ccc(S(=O)(=O)Nc2cccc(F)c2)c([N+](=O)[O-])c1 | 73 (≈ 24.9 µg/mL) | 25 (≈ 73.3 µM) | 24 |  |  |  |  |  |
| O=S(=O)(NCc1ccccc1)c1ccccc1 | > 100 | > 50 | 0 |  |  |  |  | Not Active |
| CN1CCN(S(=O)(=O)c2ccc([N+](=O)[O-])cc2[N+](=O)[O-])CC1 | 38 (≈ 12.6 µg/mL) | 12.5 (≈ 37.8 µM) | 88 |  |  |  |  |  |
| CNCc1ccccc1 [N-BENZYLMETHYLAMINE] | > 250 | > 100 |  |  |  |  | inactive |  |
| O=[N+]([O-])c1ccc(S(=O)(=O)NCc2ccccc2)cc1 | > 100 | > 50 | 0 |  |  |  |  | Not Active |

Source: ChEMBL document CHEMBL1944585, “Design, synthesis, and evaluation of thiol-activated sources of sulfur dioxide (SO₂) as antimycobacterial agents” (J Med Chem, 2012)
